Experimental data pooled from the literature.
Compare with care: the assays were run in different laboratories.
Target: Mitogen-activated protein kinase 7 (MAPK7, Homo sapiens, UniProt Q13164)

Cc1cc(O)c(-c2ccc([C@@H](C)CN(C)C)cc2)c2c1[nH]c(=O)c1sccc12 — inhibition (enzyme activity, inhibitor; 0.1 µM): -0.313%
C[C@H]1CC[C@H](n2c3cnccc3c3cnc(Nc4ccc5c(n4)CCN(C(=O)CO)C5)nc32)CC1 — remaining signal (cell-free assay; 1 µM): 92%
CCCCC(=O)Nc1ccc(-c2ccc3ncn(CCC)c(=O)c3c2)cn1 — remaining binding (binding, competition with immobilised ligand; 0.5 µM): 82%
C[C@]1(O)CCCN(c2nc(Nc3ccc(S(=O)(=O)N[C@H]4CC[C@H](CN5CCN(c6ccc(C7CCC(=O)NC7=O)cc6F)CC5)CC4)cc3F)ncc2C(F)(F)F)C1 (some centres unmarked) — remaining binding (binding, competition with immobilised ligand; 1 µM): 37%
CO[C@@H]1[C@H](N(C)C(=O)c2ccccc2)C[C@H]2O[C@]1(C)n1c3ccccc3c3c4c(c5c6ccccc6n2c5c31)C(=O)NC4 — inhibition (enzyme activity, inhibitor; 1 µM): 0%
COc1ccc2[nH]c3c4[nH]c5ccc(OC)cc5c4c4c(c3c2c1)C(=O)NC4=O — remaining binding (binding; 1 µM): 69%
CC#CC(=O)N1CCC[C@H]1c1nc(-c2ccc(C(=O)Nc3ccccn3)cc2)c2c(N)nccn12 — inhibition (enzyme activity, inhibitor; 1 µM): 0%
C[C@]1(O)CCCN(c2nc(Nc3ccc(S(=O)(=O)N[C@H]4CC[C@H](CN5CCN(c6ccc(C7CCC(=O)NC7=O)cc6F)CC5)CC4)cc3Cl)ncc2C(F)(F)F)C1 (some centres unmarked) — remaining binding (binding, competition with immobilised ligand; 1 µM): 18%
